The RNAGym collection of RNA variant scans (doi:10.1126/science.aae0568)
Variants at the floor of the assay were thinned out.

B1: tRNA (parent)
chain: GUUCCGUUGGCGUAAUGGUAACGCGUCUCCCUCCUAAGGAGAAGACUGCGGGUUCGAGUCCCGUACGGAACG

Variants of: B1
Test: yeast fitness relative to wild type (ratio to wild type); higher = fitter; tRNA-Arg(CCU), competitive growth, 37 C, YPD
Outline: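 Start and end populations of a pooled competition were compared by 100-nucleotide paired-end sequencing of gene amplicons. The Saccharomyces cerevisiae strains carried tRNA-Arg(CCU) gene variants at the native genomic locus, synthesised with a 3% per-site mutation rate at 69 sites, and competed in YPD at 37°C for 24 hours in six parallel replicates. Darwinian fitness relative to wild type was based on the change in genotype frequencies. Genotypes required ≥ 100 starting reads, and estimates < 0.5 were set to 0.5.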
For A15G C55G, the yeast fitness was 0.641. Variant A15C G58C has a yeast fitness of 0.575. For A15G C61A, the yeast fitness was 0.589. Work on A15G C61U yielded a yeast fitness of 0.65. A15G C61G gave a yeast fitness of 0.698. A15G C29A G39A C49U gave a yeast fitness of at most 0.5. Variant A15G C31G U35C has a yeast fitness of 0.531. For A15G A20G C27A A40G A45C, the yeast fitness was 0.503. A15G A45C gave a yeast fitness of 0.796. A15G A45G showed a yeast fitness of 0.853. For A15C U16C A20C U54C A57G, the yeast fitness was at most 0.5. In the case of A15C U54A C61U A70U, the yeast fitness is reported as 0.645. A15G A20U G63A gave a yeast fitness of 0.603. With A15C G56C the yeast fitness was 0.685. In the case of A15G G23U C24G A45G, the yeast fitness is reported as 0.554. A15G C31A G41C C49U showed a yeast fitness of at most 0.5. A15C G52A C66U gave a yeast fitness of at most 0.5. Work on A15C U26A G50C yielded a yeast fitness of at most 0.5. With A15G C27A C49U C55G the yeast fitness was at most 0.5. For A15G C29A C34G U59A C62U, the yeast fitness was at most 0.5. A15G C24A C29G U35G G41C C62U U64A showed a yeast fitness of at most 0.5. A15G A57U showed a yeast fitness of 0.636. A15G G25A C49U A65U showed a yeast fitness of 0.58. Work on A15G G48C A69U yielded a yeast fitness of 0.636. Variant A15G G23A G25A G38A A70U has a yeast fitness of at most 0.5. With A15G G17C C34U C60A the yeast fitness was at most 0.5. Work on A15G C46G G52A yielded a yeast fitness of 0.576. For A15G C29G C46U, the yeast fitness was 0.52. With A15G C29G C34G U64C the yeast fitness was at most 0.5. Variant A15G G23A has a yeast fitness of 0.931. For A15G A20U C29G A43G A70U, the yeast fitness was at most 0.5. A15G G25C G48A G56A showed a yeast fitness of 0.79. A15G G17A C33U G39C showed a yeast fitness of 0.54. Variant A15G C27U G44A G56C has a yeast fitness of at most 0.5. With A15G A45C A69U the yeast fitness was 0.779. For A15C U19C A37C G51A C60A, the yeast fitness was 0.557. Variant A15G A21G C55G has a yeast fitness of at most 0.5. In the case of A15G G39A A69U, the yeast fitness is reported as 0.774. A15G C30G A42C A43C C46G showed a yeast fitness of at most 0.5. A15G C33G G44A C46G C66U showed a yeast fitness of at most 0.5. Variant A15G C60A has a yeast fitness of 0.687. For A15G C60G, the yeast fitness was 0.668. For A15G C49U A69C, the yeast fitness was 0.875. In the case of A15G A20C A21C G23A G52U, the yeast fitness is reported as at most 0.5. In the case of A15G A69U, the yeast fitness is reported as 1.04. With A15G A69G the yeast fitness was 1.05. With A15G G41A U53G the yeast fitness was at most 0.5. For A15G C31A C55U, the yeast fitness was at most 0.5. With A15G C62U A69U the yeast fitness was 0.934. Variant A15G G39C A42C has a yeast fitness of 0.553. Variant A15C U19C A21G C34U U53C has a yeast fitness of at most 0.5. Variant A15G C33A U54A has a yeast fitness of at most 0.5. A15G A42C G50A U59C A65C gave a yeast fitness of at most 0.5. In the case of A15G C31A, the yeast fitness is reported as 0.623. A15G A65C A69U gave a yeast fitness of 0.705. A15G C27G A43G U59A showed a yeast fitness of at most 0.5. In the case of A15G C27A G51C, the yeast fitness is reported as at most 0.5. Work on A15C U19A A70C yielded a yeast fitness of at most 0.5. A15G A45U A70G showed a yeast fitness of 0.617. For A15G C34A, the yeast fitness was 0.811. With A15G G23C A45G G52A G63A the yeast fitness was at most 0.5. With A15C U28A C34G A37G A43U the yeast fitness was at most 0.5. For A15G G25A C61U, the yeast fitness was 0.558. In the case of A15C U19C A37C G51A, the yeast fitness is reported as at most 0.5. A15C U32C C62U showed a yeast fitness of 0.54. For A15G C27G C55U, the yeast fitness was at most 0.5. A15G G39C A40C showed a yeast fitness of 0.622. Work on A15G C24G U32A G41A yielded a yeast fitness of at most 0.5. Variant A15C U16A G56C A57C C60U has a yeast fitness of at most 0.5. A15G A43G A57U showed a yeast fitness of 0.793. Work on A15C U28A C34G A43U yielded a yeast fitness of 0.564. A15G A70U gave a yeast fitness of 1.03. In the case of A15G C34U C49A, the yeast fitness is reported as 0.6. A15G G50A G56A showed a yeast fitness of 0.552. Work on A15C U28G A45G G51C A70G yielded a yeast fitness of 0.584. Variant A15G A20U A45U has a yeast fitness of at most 0.5. A15G C31U U47G G58C C62U gave a yeast fitness of at most 0.5. Variant A15C U59C has a yeast fitness of 0.741. In the case of A15G A45U C61G, the yeast fitness is reported as 0.6. A15C G56A C61U showed a yeast fitness of 0.614. Variant A15C U16G A21C C24A U32A A45C has a yeast fitness of at most 0.5. In the case of A15C U26G U28C A37G G41A C49G, the yeast fitness is reported as 0.59. Work on A15G A21C C49U yielded a yeast fitness of at most 0.5.
